Source: ChEMBL document CHEMBL1153988 (J Med Chem, 2009)
Calls of active or inactive are those of the source. The calls are words filed in the database; no cut-off is given here.

Columns and labels:
Mus musculus [1] = experiment: Anticonvulsant activity in CF1 albino mouse assessed as protection against maximal electroshock-induced seizures at 30 mg/kg, ip after 4 hrs; type: functional, organism-based; set-up: dose 30 mg/kg
Summary of the method: (§1)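 Adult male CF no. 1 albino mice (18-25 g). Test compound suspended in 0.5% methylcellulose and given intraperitoneally at 0.01 mL/g body weight. Maximal electroshock challenge at the stated time. Read-out is the number of animals protected over the number tested; neurotoxicity is scored in parallel.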

Mus musculus [2] = experiment: Anticonvulsant activity in CF1 albino mouse assessed as protection against scMet-induced seizures at 30 mg/kg, ip after 0.5 hrs; type: functional, organism-based; set-up: dose 30 mg/kg
Summary of the method: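 Adult male CF no. 1 albino mice (18-25 g) dosed intraperitoneally with compound suspended in 0.5% methylcellulose (0.01 mL/g). Convulsant challenge given subcutaneously as a 0.85% pentylenetetrazol solution in 0.9% saline. Read-out is animals protected over animals tested, with neurotoxicity scored in parallel.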

Mus musculus [3] = experiment: Neurotoxicity in CF1 albino mouse at 30 mg/kg, ip after 0.5 hrs; type: toxicity, organism-based; set-up: dose 30 mg/kg, route intraperitoneal; conditions: in vivo
Summary of the method: (§2)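 Male CF no. 1 albino mice (18-25 g) received a single ip dose as a suspension in 0.5% methylcellulose. The read-out was the number of animals showing neurotoxicity (minimal motor impairment) over the number tested.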

Mus musculus [4] = experiment: Neurotoxicity in CF1 albino mouse at 300 mg/kg, ip after 4 hrs; type: toxicity, organism-based; set-up: dose 300 mg/kg, route intraperitoneal; conditions: in vivo; summary of the method: as §2
Rattus norvegicus [5] = experiment: Anticonvulsant activity in albino Sprague-Dawley rat assessed as protection against scMet-induced seizures at 50 mg/kg, po after 15 mins; type: functional
Summary of the method: (§3)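 Male Sprague-Dawley albino rats (100-150 g) were given the compound orally as a suspension in 0.5% methylcellulose. Seizures were induced by subcutaneous pentylenetetrazol, dissolved in 0.9% saline as a 2.82% solution. The read-out was animals protected over animals tested.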

Rattus norvegicus [6] = experiment: Anticonvulsant activity in albino Sprague-Dawley rat assessed as protection against scMet-induced seizures at 50 mg/kg, po after 2 hrs; type: functional; summary of the method: as §3
Mus musculus [7] = experiment: Anticonvulsant activity in ip dosed CF1 albino mouse assessed as protection against maximal electroshock-induced seizures; type: functional
Summary of the method: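 Male CF no. 1 albino mice (18-25 g) were dosed ip in 0.5% methylcellulose and tested by maximal electroshock. Doses were varied to give 3-4 points between 0% and 100% protection. ED50 with 95% confidence interval came from probit analysis.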

Mus musculus [8] = organism: Mus musculus; experiment: Protective index, ratio of TD50 for CF1 albino mouse to ED50 for scMet-induced CF1 albino seizure mouse model; type: functional
Summary of the method: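 Ratio of TD50 to ED50 (MES or scMet) in male CF no. 1 mice (18-25 g) given ip doses in 0.5% methylcellulose. TD50 comes from minimal motor impairment: the dose was varied until four points lay between no impairment and all animals impaired. Both TD50 and ED50 were derived by probit analysis with 95% confidence intervals.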

[9] = Neurotoxicity in ip dosed CF1 albino mouse assessed as minimal motor impairment; type: toxicity, organism-based; conditions: CF1, mouse, in vivo
Summary of the method: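 Mice: male CF no. 1 albino (18-25 g), ip dosing in 0.5% methylcellulose. Minimal motor impairment was scored, with doses varied to give four points between no impairment and all animals impaired.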

Mus musculus [10] = experiment: Anticonvulsant activity in CF1 albino mouse assessed as protection against maximal electroshock-induced seizures at 60 mg/kg, ip; type: functional, organism-based; set-up: dose 60 mg/kg; summary of the method: as §1
Mus musculus [11] = experiment: Anticonvulsant activity in CF1 albino mouse assessed as protection against maximal electroshock-induced seizures at 400 mg/kg, ip; type: functional, organism-based; set-up: dose 400 mg/kg; summary of the method: as §1
Mus musculus [12] = experiment: Neurotoxicity in CF1 albino mouse assessed as minimal motor impairment at 60 mg/kg, ip; type: toxicity, organism-based; set-up: dose 60 mg/kg, route intraperitoneal; conditions: in vivo; summary of the method: as §2
Rattus norvegicus [13] = experiment: Anticonvulsant activity in po dosed albino Sprague-Dawley rat assessed as protection against scMet-induced seizures; type: functional
Summary of the method: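 Male Sprague-Dawley albino rats (100-150 g) were dosed orally in 0.5% methylcellulose and tested by MES or by sc pentylenetetrazol (2.82% in 0.9% saline). Doses were varied to give 3-4 points between 0% and 100% protection. ED50 and 95% confidence intervals came from probit analysis.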

Mus musculus [14] = experiment: Anticonvulsant activity in ip dosed CF1 albino mouse assessed as protection against 44 mA-current-induced seizure by 6Hz psychomotor seizure test; type: functional
Summary of the method: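 In the 6 Hz psychomotor seizure test, male CF no. 1 albino mice (18-25 g) received the compound ip in 0.5% methylcellulose. Stimulation was at 32 or 44 mA. Doses were varied to give 3-4 points between 0% and 100% protection, and ED50 with 95% confidence interval came from probit analysis.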

Rattus norvegicus [15] = experiment: Anticonvulsant activity in albino Sprague-Dawley rat assessed as protection against scMet-induced seizures at 25 mg/kg, po; type: functional, organism-based; set-up: dose 25 mg/kg
Summary of the method: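 Oral dosing of male Sprague-Dawley rats (100-150 g) with compound in 0.5% methylcellulose. Convulsant challenge given subcutaneously as a 2.82% pentylenetetrazol solution in 0.9% saline. Groups of about 8 rats per dose. For quantitation, doses spanning 0% to 100% protection were fitted by probit analysis to give ED50 with 95% confidence interval.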

Mus musculus [16] = experiment: Teratogenic effect in SWV mouse assessed as number of litters at 502 mg/kg, ip administered on morning of day 8 of gestation; type: toxicity, organism-based; set-up: dose 502 mg/kg, route intraperitoneal; conditions: in vivo
Summary of the method: (§4)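 Inbred SWV mouse strain highly susceptible to VPA-induced neural tube defects. Each dam received a single ip injection on gestation day 8.5, dosed within 1.8-4.2 mmol/kg, against a control of 25% aqueous Cremophor EL. Groups were compared with the control, and with the matched VPA sodium-salt dose, by Fisher's exact test (p < 0.05).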

Mus musculus [17] = experiment: Teratogenic effect in SWV mouse assessed as number of litters at 336 mg/kg, ip administered on morning of day 8 of gestation; type: toxicity, organism-based; set-up: dose 336 mg/kg, route intraperitoneal; conditions: in vivo; summary of the method: as §4
Mus musculus [18] = experiment: Teratogenic effect in SWV mouse assessed as number of implants at 671 mg/kg, ip administered on morning of day 8 of gestation; type: toxicity, organism-based; set-up: dose 671 mg/kg, route intraperitoneal; conditions: in vivo; summary of the method: as §4
Mus musculus [19] = experiment: Teratogenic effect in SWV mouse assessed as number of implants at 336 mg/kg, ip administered on morning of day 8 of gestation; type: toxicity, organism-based; set-up: dose 336 mg/kg, route intraperitoneal; conditions: in vivo; summary of the method: as §4
Mus musculus [20] = experiment: Teratogenic effect in SWV mouse assessed as live fetuses at 671 mg/kg, ip administered on morning of day 8 of gestation; type: toxicity, organism-based; set-up: dose 671 mg/kg, route intraperitoneal; conditions: in vivo; summary of the method: as §4
Mus musculus [21] = experiment: Teratogenic effect in VPA-induced SWV mouse assessed as number of fetuses with neural tube deffects at 671 mg/kg, ip administered on morning of day 8 of gestation; type: toxicity, organism-based; set-up: dose 671 mg/kg, route intraperitoneal; conditions: in vivo; summary of the method: as §4
Mus musculus [22] = experiment: Anticonvulsant activity in CF1 albino mouse assessed as protection against maximal electroshock-induced seizures at 30 mg/kg, ip after 0.5 hrs; type: functional, organism-based; set-up: dose 30 mg/kg; summary of the method: as §1

Compound: CC1(C)C(C)(C)C1(F)C(N)=O
- Activity (Mus musculus [1]): Non-toxic
- Activity (Mus musculus [2]): Non-toxic
- Activity (Mus musculus [3]): Non-toxic
- Activity (Mus musculus [4]): Non-toxic
- Activity (Rattus norvegicus [5]): 100%
- Activity (Rattus norvegicus [6]): 75%
- ED50 (Mus musculus [7]): > 200 mg/kg
- PI (Mus musculus [8]): 3.2
- TD50 [9]: 120 mg/kg
- Activity (Mus musculus [10]): inactive
- Activity (Mus musculus [11]): Active
- Activity (Mus musculus [12]): Non-toxic
- ED50 (Rattus norvegicus [13]): 6.4 mg/kg
- ED50 (Mus musculus [14]): 59 mg/kg
- Activity (Rattus norvegicus [15]): Active
- Activity (Mus musculus [16]): 10
- Activity (Mus musculus [17]): 8
- Activity (Mus musculus [18]): 55
- Activity (Mus musculus [19]): 112
- Activity (Mus musculus [20]): 21.8%
- Activity (Mus musculus [21]): 0
- Activity (Mus musculus [22]): Non-toxic
